Source: ChEMBL document CHEMBL1240299, “C3-symmetric peptide scaffolds are functional mimetics of trimeric CD40L” (Nat Chem Biol, 2005)
Active and inactive are the calls of the source. The rule behind the calls is not given here.

Molecular target: Tumor necrosis factor receptor superfamily member 5 (Homo sapiens, UniProt P25942)
Test: Binding affinity to human CD40 by surface plasmon resonance method
Method in brief: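 Biacore CM5 chip coated by amine coupling with anti-mouse Ig (~10,000 RU), which captured hCD40:mIg. Ligands were dissolved in water at 1 mM and diluted, then injected at several concentrations at 25 °C in HBS-EP (pH 7.4), 30 µl min⁻¹, 5 min association and 5 min dissociation. Regeneration was 50 mM HCl. Control-channel-subtracted sensorgrams were fitted to binding models.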

Tumor necrosis factor receptor superfamily member 5, sequence (P25942 whole entry): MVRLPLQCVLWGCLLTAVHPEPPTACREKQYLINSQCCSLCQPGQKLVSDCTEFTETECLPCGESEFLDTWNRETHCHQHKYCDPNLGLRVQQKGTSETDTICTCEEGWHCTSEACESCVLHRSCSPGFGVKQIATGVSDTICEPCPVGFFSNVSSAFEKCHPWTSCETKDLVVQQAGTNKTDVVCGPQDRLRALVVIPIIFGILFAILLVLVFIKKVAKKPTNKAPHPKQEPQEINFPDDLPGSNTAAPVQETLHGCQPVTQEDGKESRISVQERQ

SMILES: NCCCC[C@H](N)C(=O)NCC(=O)N[C@@H](Cc1ccc(O)cc1)C(=O)N[C@@H](Cc1ccc(O)cc1)C(=O)NCCCCCC(=O)N[C@@H](CCCCNC(=O)CCCC[C@H]1SC[C@H]2NC(=O)N[C@H]21)C(=O)NCCCCCC(=O)NCCCC[C@@H]1CNC(=O)C[C@H](CCCCNC(=O)CCCCCNC(=O)[C@H](CCCCNC(=O)CCCC[C@H]2SC[C@H]3NC(=O)N[C@H]32)NC(=O)CCCCCNC(=O)[C@H](Cc2ccc(O)cc2)NC(=O)[C@H](Cc2ccc(O)cc2)NC(=O)CNC(=O)[C@@H](N)CCCCN)NC[C@H](CCCCNC(=O)CCCCCNC(=O)[C@H](CCCCNC(=O)CCCC[C@H]2SC[C@H]3NC(=O)N[C@H]32)NC(=O)CCCCCNC(=O)[C@H](Cc2ccc(O)cc2)NC(=O)[C@H](Cc2ccc(O)cc2)NC(=O)CNC(=O)[C@@H](N)CCCCN)NC(=O)C1
- Activity: Active
